Reference: ChEMBL document CHEMBL1127617, “Synthesis and biological evaluation of C-3'-modified analogs of 9(R)-dihydrotaxol” (J Med Chem, 1994)
≈ marks a conversion by molar mass, not a printed value.

What was measured:
A549 = experiment: In vitro cytotoxicity against A549 (human lung carcinoma) cell line.; format: functional, cell-based
Method in brief: (§1)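 Inhibition of cell proliferation measured against untreated cells after 72 h incubation at 37 °C. Read-out by MTT colorimetric microtiter assay. IC50 taken as the agent concentration giving 50% inhibition of proliferation.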

B16-F10 = experiment: In vitro cytotoxicity against B16F10 (mouse melanoma) cell line.; format: functional, cell-based; method in brief: as §1
HT-29 = experiment: In vitro cytotoxicity against HT-29 (human colon adenocarcinoma) cell line.; format: functional, cell-based; method in brief: as §1
P388 = experiment: In vitro cytotoxicity against P388 (murine leukemia) cell line.; format: functional, cell-based; settings: Mus musculus; method in brief: as §1
[1] = Compound was tested for the concentration of agent which reduces the supernatant protein concentration (tubulin, 1 mg/mL) by 50%; ED50/ED50taxol; format: functional
Method in brief: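 Tubulin assembly assay with tubulin at 1 mg/mL, 15 min at 37 °C. Read-out is protein left in the supernatant. ED50 is the agent concentration that lowers supernatant protein by 50%. Value expressed as a ratio to the ED50 of taxol.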

Structure (SMILES) | IC50 (A549) [µg/mL] | IC50 (B16-F10) [µg/mL] | IC50 (HT-29) [µg/mL] | IC50 (P388) [µg/mL] | Ratio [1]
COC[C@H](NC(=O)c1ccccc1)[C@@H](O)C(=O)O[C@H]1C[C@@]2(O)[C@@H](OC(=O)c3ccccc3)[C@@H]3[C@]4(OC(C)=O)CO[C@@H]4C[C@H](O)[C@@]3(C)[C@@H](O)[C@H](OC(C)=O)C(=C1C)C2(C)C | > 0.1 | > 0.1 | 0.079 (≈ 0.0959 µM) | > 0.1 | 3.14
CC(=O)O[C@@H]1C2=C(C)[C@@H](OC(=O)[C@H](O)[C@@H](NC(=O)OC(C)(C)C)C(C)O)C[C@@](O)([C@@H](OC(=O)c3ccccc3)[C@@H]3[C@]4(OC(C)=O)CO[C@@H]4C[C@H](O)[C@@]3(C)[C@H]1O)C2(C)C (single isomer, unassigned) [listing 1 of 2 here] |  |  |  |  | 0.8
CC[C@H](NC(=O)OC(C)(C)C)[C@@H](O)C(=O)O[C@H]1C[C@@]2(O)[C@@H](OC(=O)c3ccccc3)[C@@H]3[C@]4(OC(C)=O)CO[C@@H]4C[C@H](O)[C@@]3(C)[C@@H](O)[C@H](OC(C)=O)C(=C1C)C2(C)C | 0.00083 (≈ 0.00103 µM) | 0.0032 (≈ 0.00398 µM) | 0.0014 (≈ 0.00174 µM) | 0.011 (≈ 0.0137 µM) | 0.61
C=C[C@H](NC(=O)OC(C)(C)C)[C@@H](O)C(=O)O[C@H]1C[C@@]2(O)[C@@H](OC(=O)c3ccccc3)[C@@H]3[C@]4(OC(C)=O)CO[C@@H]4C[C@H](O)[C@@]3(C)[C@@H](O)[C@H](OC(C)=O)C(=C1C)C2(C)C | 0.0011 (≈ 0.00137 µM) | 0.0044 (≈ 0.00549 µM) | 0.0018 (≈ 0.00224 µM) | 0.016 (≈ 0.02 µM) | 0.92
CC(=O)O[C@@H]1C2=C(C)[C@@H](OC(=O)[C@H](O)[C@@H](NC(=O)OC(C)(C)C)[C@H](O)CO)C[C@@](O)([C@@H](OC(=O)c3ccccc3)[C@@H]3[C@]4(OC(C)=O)CO[C@@H]4C[C@H](O)[C@@]3(C)[C@H]1O)C2(C)C | > 0.1 | > 0.1 | > 0.1 | > 0.1 | 2.71
CC(=O)O[C@@H]1C2=C(C)[C@@H](OC(=O)[C@H](O)[C@@H](NC(=O)OC(C)(C)C)C3CCCCC3)C[C@@](O)([C@@H](OC(=O)c3ccccc3)[C@@H]3[C@]4(OC(C)=O)CO[C@@H]4C[C@H](O)[C@@]3(C)[C@H]1O)C2(C)C | 0.0065 (≈ 0.00758 µM) | 0.0057 (≈ 0.00664 µM) | 0.005 (≈ 0.00583 µM) | 0.014 (≈ 0.0163 µM) | 0.57
CC(=O)O[C@@H]1C2=C(C)[C@@H](OC(=O)[C@H](O)[C@@H](NC(=O)OC(C)(C)C)C(C)O)C[C@@](O)([C@@H](OC(=O)c3ccccc3)[C@@H]3[C@]4(OC(C)=O)CO[C@@H]4C[C@H](O)[C@@]3(C)[C@H]1O)C2(C)C (mixture of isomers) |  |  |  |  | 1.2
CC(=O)O[C@@H]1C2=C(C)[C@@H](OC(=O)[C@H](O)[C@H](Cc3ccccc3)NC(=O)OC(C)(C)C)C[C@@](O)([C@@H](OC(=O)c3ccccc3)[C@@H]3[C@]4(OC(C)=O)CO[C@@H]4C[C@H](O)[C@@]3(C)[C@H]1O)C2(C)C | > 0.1 | > 0.1 | > 0.1 | > 0.1 | > 17.1
CCCC[C@H](NC(=O)OC(C)(C)C)[C@@H](O)C(=O)O[C@H]1C[C@@]2(O)[C@@H](OC(=O)c3ccccc3)[C@@H]3[C@]4(OC(C)=O)CO[C@@H]4C[C@H](O)[C@@]3(C)[C@@H](O)[C@H](OC(C)=O)C(=C1C)C2(C)C | 0.0095 (≈ 0.0114 µM) | 0.0097 (≈ 0.0117 µM) | 0.0088 (≈ 0.0106 µM) | 0.018 (≈ 0.0216 µM) | 2.15
CC(=O)O[C@@H]1C2=C(C)[C@@H](OC(=O)[C@H](O)[C@@H](NC(=O)OC(C)(C)C)c3ccccc3)C[C@@](O)([C@@H](OC(=O)c3ccccc3)[C@@H]3[C@]4(OC(C)=O)CO[C@@H]4C[C@H](O)[C@@]3(C)[C@H]1O)C2(C)C | 0.003 (≈ 0.00352 µM) | 0.0004 (≈ 0.00047 µM) | 0.00016 (≈ 0.000188 µM) | 0.0025 (≈ 0.00293 µM) | 0.87
CC(=O)O[C@@H]1C2=C(C)[C@@H](OC(=O)[C@H](O)[C@@H](NC(=O)OC(C)(C)C)[C@H]3COC(C)(C)O3)C[C@@](O)([C@@H](OC(=O)c3ccccc3)[C@@H]3[C@]4(OC(C)=O)CO[C@@H]4C[C@H](O)[C@@]3(C)[C@H]1O)C2(C)C | > 0.1 | 0.086 (≈ 0.0982 µM) | > 0.1 | > 0.1 | 7.91
CCCC[C@@H](NC(=O)OC(C)(C)C)[C@@H](O)C(=O)O[C@H]1C[C@@]2(O)[C@@H](OC(=O)c3ccccc3)[C@@H]3[C@]4(OC(C)=O)CO[C@@H]4C[C@H](O)[C@@]3(C)[C@@H](O)[C@H](OC(C)=O)C(=C1C)C2(C)C | > 0.1 | > 0.1 | 0.067 (≈ 0.0805 µM) | > 0.1 | 9.74
CCCCC[C@H](NC(=O)OC(C)(C)C)[C@@H](O)C(=O)O[C@H]1C[C@@]2(O)[C@@H](OC(=O)c3ccccc3)[C@@H]3[C@]4(OC(C)=O)CO[C@@H]4C[C@H](O)[C@@]3(C)[C@@H](O)[C@H](OC(C)=O)C(=C1C)C2(C)C | 0.012 (≈ 0.0142 µM) | 0.014 (≈ 0.0165 µM) | 0.016 (≈ 0.0189 µM) | 0.016 (≈ 0.0189 µM) | 2
CC(=O)O[C@@H]1C2=C(C)[C@@H](OC(=O)[C@H](O)[C@@H](NC(=O)c3ccccc3)c3ccccc3)C[C@@](O)([C@@H](OC(=O)c3ccccc3)[C@@H]3[C@]4(OC(C)=O)CO[C@@H]4C[C@H](O)[C@@]3(C)[C@H]1O)C2(C)C | 0.019 (≈ 0.0222 µM) | 0.025 (≈ 0.0292 µM) | 0.08 (≈ 0.0935 µM) | 0.053 (≈ 0.0619 µM) | 0.86
CC(=O)O[C@@H]1C2=C(C)[C@@H](OC(=O)[C@H](O)[C@H](C)NC(=O)OC(C)(C)C)C[C@@](O)([C@@H](OC(=O)c3ccccc3)[C@@H]3[C@]4(OC(C)=O)CO[C@@H]4C[C@H](O)[C@@]3(C)[C@H]1O)C2(C)C | 0.015 (≈ 0.019 µM) | 0.019 (≈ 0.0241 µM) | 0.0083 (≈ 0.0105 µM) | 0.043 (≈ 0.0544 µM) | 1.08
CC(=O)O[C@@H]1C2=C(C)[C@@H](OC(=O)[C@H](O)[C@@H](NC(=O)OC(C)(C)C)C(C)O)C[C@@](O)([C@@H](OC(=O)c3ccccc3)[C@@H]3[C@]4(OC(C)=O)CO[C@@H]4C[C@H](O)[C@@]3(C)[C@H]1O)C2(C)C (single isomer, unassigned) [listing 2 of 2 here] | > 0.1 | > 0.1 | > 0.1 | > 0.1 | 
CC(=O)O[C@@H]1C2=C(C)[C@@H](OC(=O)[C@H](O)[C@@H](NC(=O)OC(C)(C)C)c3cscn3)C[C@@](O)([C@@H](OC(=O)c3ccccc3)[C@@H]3[C@]4(OC(C)=O)CO[C@@H]4C[C@H](O)[C@@]3(C)[C@H]1O)C2(C)C | 0.0063 (≈ 0.00733 µM) | 0.0003 (≈ 0.000349 µM) | 0.00092 (≈ 0.00107 µM) | 0.0014 (≈ 0.00163 µM) | 1.36
CC(=O)O[C@@H]1C2=C(C)[C@@H](OC(=O)[C@H](O)[C@H](COc3ccccc3)NC(=O)c3ccccc3)C[C@@](O)([C@@H](OC(=O)c3ccccc3)[C@@H]3[C@]4(OC(C)=O)CO[C@@H]4C[C@H](O)[C@@]3(C)[C@H]1O)C2(C)C | 0.092 (≈ 0.104 µM) | 0.084 (≈ 0.0948 µM) | 0.039 (≈ 0.044 µM) | > 0.1 | 5.81
CC(=O)O[C@@H]1C2=C(C)[C@@H](OC(=O)[C@H](O)[C@H](CC(C)C)NC(=O)OC(C)(C)C)C[C@@](O)([C@@H](OC(=O)c3ccccc3)[C@@H]3[C@]4(OC(C)=O)CO[C@@H]4C[C@H](O)[C@@]3(C)[C@H]1O)C2(C)C | 0.00012 (≈ 0.000144 µM) | 0.0009 (≈ 0.00108 µM) | 0.00038 (≈ 0.000457 µM) | 0.00036 (≈ 0.000433 µM) | 0.95
